SUMO1 PPI mod = alters human SUMO1 binding to SIM partners. P63165. SUMO1 binding to a labelled peptide, TR-FRET, 1 h. inhibition, % at 20 µM. actives 0.33% (n = 360,000). AID 602429; in the data active = inhibition above about 37%
DNMT1 block = blocks human DNA methyltransferase DNMT1. DNMT1 molecular beacon, Hinp1I cleavage, fluorescence. inhibition (reported as % activation of signal), % at 10 µM. actives 0.83% (n = 360,000); in the data active = inhibition above about 50%
Scp1 inh = Scp-1 (human) phosphatase inhibition; Q9GZU7; Recombinant Scp1, phosphopeptide, malachite green phosphate absorbance; inhibition, % at 20 µM; actives 0.88% (n = 340,000);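 active = inhibition above about 50% at 20 µM, limit read from the data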;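 note: plate controls were DMSO wells with enzyme for no effect and wells lacking enzyme for full effect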
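assay system = SCP-1 phosphatase catalytic domain, residues 76-261 | buffer or medium = 50 mM Tris acetate pH 5.5, 0.005% Tween-20, 10 mM MgCl2 | incubation = enzyme reaction 45 min at room temperature, colour 5 min, stabilisation 30 min | signal = Phosphate-binding colour reagent, absorbance read at 630 nm | measure = % inhibition at 20 µM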
STEP block = STEP (human) phosphatase inhibition; P54829; recombinant STEP, OMFP fluorogenic substrate, fluorescence; inhibition, % at 20 µM; actives 0.25% (n = 360,000);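 active = inhibition at 20 µM, scaled per plate between control wells, above about 37%, limit read from the data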;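 note: 0% = DMSO with enzyme and substrate and 100% = substrate only without enzyme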
Target sequence (P54829 whole entry, looked up): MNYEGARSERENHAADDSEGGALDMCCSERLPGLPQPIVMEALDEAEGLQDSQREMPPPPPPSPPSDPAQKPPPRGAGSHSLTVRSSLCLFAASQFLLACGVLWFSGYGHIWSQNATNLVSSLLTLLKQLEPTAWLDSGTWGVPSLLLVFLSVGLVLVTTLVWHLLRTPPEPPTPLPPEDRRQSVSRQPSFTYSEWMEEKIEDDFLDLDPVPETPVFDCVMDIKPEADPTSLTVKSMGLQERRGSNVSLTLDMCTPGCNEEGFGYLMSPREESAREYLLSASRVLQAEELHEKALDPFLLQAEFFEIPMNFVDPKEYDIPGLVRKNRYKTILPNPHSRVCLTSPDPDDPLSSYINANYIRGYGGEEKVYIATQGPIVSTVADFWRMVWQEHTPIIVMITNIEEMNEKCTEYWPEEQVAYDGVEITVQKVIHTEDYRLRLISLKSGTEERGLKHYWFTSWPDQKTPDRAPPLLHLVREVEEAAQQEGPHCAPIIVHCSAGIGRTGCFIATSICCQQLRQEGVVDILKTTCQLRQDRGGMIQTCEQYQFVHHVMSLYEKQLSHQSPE
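material = STEP tyrosine phosphatase | reagent = fluorogenic phosphatase substrate OMFP at 25 µM final | doses = single compound dose of 20 µM, 1% DMSO final | schedule = 20 min reaction, room temperature, in the dark | measured by = fluorescence, 480/540 nm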
LMPTP block = blocks human LMPTP phosphatase; recombinant LMPTP-A, OMFP fluorogenic substrate, fluorescence intensity; inhibition, % at 20 µM; actives 0.22% (n = 360,000); AID 651560;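 active = compounds that cut the enzyme signal by at least half of the control window in the single-dose screen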;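 note: plate controls were DMSO wells with enzyme plus substrate for no effect and substrate without enzyme for full effect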
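Buffer or medium: Bis-Tris pH 6.0, DTT, detergent; Assay system: LMPTP-A enzyme; Quantity: 0.625 nM enzyme; Detection: endpoint fluorescence intensity; Times: 50 min dark incubation at room temperature; Controls: substrate-only low control, DMSO enzyme-plus-substrate high control; Doses: single 20 µM dose; Read-out: percent inhibition versus substrate-only and uninhibited controls; Reagent: 400 µM OMFP.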
NadD block = inhibitors of Staphylococcus aureus NadD; purified NadD enzyme, colorimetric absorbance read-out; inhibition, % at 20 µM; actives 0.78% (n = 360,000); in the data active = inhibition above about 26%
Scp-1 conf = confirmation of human Scp-1 phosphatase inhibitors; inhibition, % at 20 µM; shares compounds with Scp1 inh; recombinant SCP-1 catalytic domain, phosphate release, malachite green absorbance; actives 61% (n = 2,500); AID 540281;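 note: plate controls were DMSO with enzyme for no effect and buffer wells lacking enzyme for full effect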
Scp-1 MG ctr = counter-screen for Scp-1 inhibitors: colorimetric interference | shares compounds with Scp1 inh | Colorimetric interference counterscreen, malachite green absorbance 630 nm | apparent inhibition (interference), % at 20 µM | 2,500 tested, under 10 active | AID 540313;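 note: compounds added after enzyme reaction finished so only phosphate colour detection is probed; plate controls were DMSO wells with completed Scp-1 reaction for no effect and substrate wells lacking enzyme for full effect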
* marks the source's active call; other numbers are inactive results; . = no result given. Hits are enriched below; roughly 2.3% of the tested compounds scored in any of these assays.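 Rule for the calls, unless noted: active = inhibition of at least 30% at 20 µM; inactive = the rest.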

SMILES	SUMO1 PPI mod	DNMT1 block	Scp1 inh	STEP block	LMPTP block	NadD block	Scp-1 conf	Scp-1 MG ctr
Cc1ccccc1NC(=O)c1c(C)[nH]c(=S)c(C#N)c1-c1ccc(Cl)cc1	-2	-5	-10	-1	-2	18	.	.
COC(=O)c1c(NC(=O)COC(=O)c2ccccc2O)sc2c1CCCCC2	4	15	-5	2	-1	2	.	.
COc1ccc(-n2cc3ccc([N+](=O)[O-])cc3n2)cc1	-31	-3	-13	0	1	-5	.	.
Cc1cccc(NC(=S)N(CCCN2CCOCC2)C(C)c2cc3ccccc3o2)c1 (centres undefined)	1	0	-3	7	-2	-5	.	.
COc1ccc(NC(=O)Nc2ccc3c(c2)C(=O)N([C@H](C)CO)C[C@H](C)[C@@H](CN(C)C(=O)Nc2ccccc2)O3)cc1	10	4	71*	-4	-1	-2	8	-10
COc1nc(-c2ccccc2)ccc1-c1noc(-c2ccco2)n1	5	-9	99*	2	2	8	-6	-17
CCOn1c(=O)c(-c2cccc3ccccc23)[n+]([O-])c2ccccc21	-13	-2	58*	-3	-1	4	-24	-22
CCn1c(=O)[nH]c(=O)c2c(N)c(C(=O)c3cc(F)ccc3F)sc21	-8	0	-19	-1	-3	-3	.	.
COC(=O)Cc1ccc(OC2(C)CCN(Cc3ccccc3)C2)cc1 (centres undefined)	2	1	.	-1	1	-11	.	.
CCN1C(=O)[C@@H]2[C@@H](c3ccc(SC4CCCCC4)c(OC)c3)N3CCCC[C@@]3(C(=O)OC)[C@@H]2C1=O	-6	-18	53*	-1	3	6	-2	-7
Clc1ccc(OCc2nnc3n2CCCCC3)c(Cl)c1	2	1	-3	2	-1	-1	.	.
CC(=O)Nc1cccc(NC(=O)CSc2ccc(-c3ccco3)nn2)c1	0	5	70*	1	5	-6	1	-21
CN(CC1CCCO1)S(=O)(=O)c1ccc(C(=O)Nc2ccc3c(c2)OCO3)cc1 (centres undefined)	3	-3	-15	2	0	-2	.	.
O=C(Nc1nnc(-c2ccc(Cl)s2)o1)C1CC1	-2	-1	57*	0	0	0	-27	-14
O=C(O)C(F)=C(c1ccccc1)c1ccccc1	4	1	52*	2	-3	-2	-10	-7
CCCCn1c(N)c(N(CC(C)C)C(=O)c2ccc(OCc3c(C)noc3C)cc2)c(=O)[nH]c1=O	2	0	-1	-1	-2	2	.	.
CN(C)S(=O)(=O)c1ccc(NC(=O)CN2C(=O)NC3(CCCC3)C2=O)cc1	-3	0	-3	0	-1	4	.	.
CC1Sc2ccc(S(=O)(=O)CCC(=O)NCc3cccs3)cc2NC1=O (centres undefined)	-2	1	-9	0	0	-4	.	.
COc1ccc(-c2nnc(Nc3nc4c(OC)cccc4s3)o2)c(OC)c1	19	-1	26	9	1	3	.	.
COc1ccc(S(=O)(=O)N(C)C[C@H]2Oc3ccc(NS(=O)(=O)c4ccccc4)cc3C(=O)N([C@H](C)CO)C[C@@H]2C)cc1	-6	0	59*	0	-1	-4	5	-10
Cc1nnsc1-c1c(C(=O)O)c(C)nn1-c1ccc(OC(F)(F)F)cc1	3	0	91*	0	-1	-4	-8	-11

Source: PubChem BioAssay (Sanford-Burnham Center for Chemical Genomics)
